This is a sample that favours compounds with a hit; in the whole collection about 3% have one here.
Apaf-1 inh – blocks human Apaf-1 apoptosome activity; hit rate 0.71% among 330,000; O14727; AID 489030; reconstituted apoptosome caspase-3 activity, DEVD-Rh110 fluorescence; inhibition, % at 20 µM; active = inhibition of at least 40% at 20 µM
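detection = Rh110 fluorescence intensity | test system = biochemical Apaf-1 apoptosome reconstitution | also added = cytochrome c and DEVD-Rh110 substrate | schedule = 30 min plus 50 min, RT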
MEKK3 PB1 HTS – raises or lowers MEK5 binding to the human MEKK3 PB1 domain | Q99759 | bead-based flow cytometry, Alexa488-MEK5 binding to MEKK3; actives lie on both sides; 0 = blocked by unlabeled MEK5, 100 = vehicle | binding response (% of control), % at 10 µM | hit rate 1.4% among 290,000 | AID 1529;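 active = binding response more than 3 SD above or below the average of its plate-row segment, actives on both sides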;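 also: Alexa488 bead fluorescence after subtracting the streptavidin-only scavenger bead signal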
MEKK2 mut-MEK5 – signal of MEK5 binding to mutant human MEKK2 PB1 domain | percent response, % at 10 µM | AID 1530 | bead flow cytometry, Alexa488-MEK5 binding to MEKK2 mutant | hit rate 0.35% among 290,000; in the data active = percent response above about 24%, passing the limit was not always enough
MEKK2 WT-MEK5 – raises or lowers MEK5 binding to wildtype human MEKK2 PB1 domain; bead flow cytometry, Alexa488-MEK5 binding to MEKK2 WT; actives lie on both sides; binding response (% of control), % at 10 µM; hit rate 1.1% among 290,000; AID 1531; in the data active = binding response below about 67% or above about 130%
UCH37 DUB inh – human UCH37 deubiquitinating enzyme inhibition | purified proteasome/UCH37, Ub-AMC cleavage fluorescence | Q9Y5K5 | hit rate 0.33% among 330,000 | inhibition, % (no concentration beside the values);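 active = mean inhibition over replicate wells above about 20%, limit read from the data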
Target sequence (Q9Y5K5 whole entry, looked up): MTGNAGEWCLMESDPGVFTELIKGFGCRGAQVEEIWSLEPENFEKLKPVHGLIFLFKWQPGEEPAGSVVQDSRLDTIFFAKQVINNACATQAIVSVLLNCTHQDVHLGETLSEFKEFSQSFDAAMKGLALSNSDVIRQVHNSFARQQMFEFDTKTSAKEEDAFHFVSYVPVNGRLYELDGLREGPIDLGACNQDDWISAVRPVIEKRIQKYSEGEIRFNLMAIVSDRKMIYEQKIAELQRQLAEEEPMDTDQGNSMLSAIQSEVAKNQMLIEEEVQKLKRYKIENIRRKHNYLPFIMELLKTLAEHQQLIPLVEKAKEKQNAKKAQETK
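Material: Human UCH37 enzyme supplied as purified proteasome complex | Schedule: 30 min preincubation with enzyme, 25 min cleavage at room temperature | Detection: AMC fluorescence 355/460 nm | Measure: % inhibition of Ub-AMC cleavage fluorescence | Controls: Wells without proteasome as full block, compound-free enzyme plus substrate as uninhibited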
UBC13 polyUb – human UBC13 polyubiquitination inhibition. UBC13 polyubiquitin chain formation, TR-FRET. hit rate 0.47% among 330,000. inhibition, % at 20 µM; in the data active = inhibition above about 45%, passing the limit was not always enough
Target sequence (P61088 whole entry, looked up): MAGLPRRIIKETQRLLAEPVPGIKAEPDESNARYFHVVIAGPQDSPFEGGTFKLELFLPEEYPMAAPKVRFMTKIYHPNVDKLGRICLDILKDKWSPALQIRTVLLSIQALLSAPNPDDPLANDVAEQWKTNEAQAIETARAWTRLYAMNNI
MEKK2wt confirm – raises or lowers MEK5 binding to wildtype human MEKK2, retest; bead flow cytometry, Alexa488-MEK5 binding to MEKK2 WT; actives lie on both sides; shares compounds with MEKK3 PB1 HTS; binding response (% of control), % at 10 µM; hit rate 2.4% among 5,900; in the data active = binding response below about 16% or above about 210%; inactive = in between
MEKK2mut confirm – signal of MEK5 binding to mutant human MEKK2, retest; shares compounds with MEKK3 PB1 HTS; bead flow cytometry, Alexa488-MEK5 binding to MEKK2 mutant; percent response, % at 10 µM; hit rate 2% among 5,900; AID 1893; in the data active = percent response mostly above about 71%, no sharp cut-off; inactive = mostly below about 38%;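 also: higher means compound restores mutant binding toward wildtype level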
MEKK3-MEK5 inh – MEKK3-MEK5 PB1 inhibition, single concentration confirmation. hit rate 1.8% among 5,900. AID 1894. binding response (% of control), % at 10 µM. bead flow cytometry, Alexa488-MEK5 binding to MEKK3; active compounds read low. shares compounds with MEKK3 PB1 HTS;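 active = binding response below 72% of control, or above a set upper limit, though filed actives all read lower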;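 also: lower values mean stronger disruption of MEK5 binding to MEKK3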
Each line names hits and unclear results; the compound was inactive in the other large screens (follow-up assays come after a bar, where shown); [ ] = dose if it differs, or a comment.

CC(C)=N/N=C(/c1ccc([N+](=O)[O-])cc1)C12CN3CN(CN(C3)C1)C2	MEKK3 PB1 HTS 148, MEKK2 mut-MEK5 active (no result: MEKK2 WT-MEK5, UCH37 DUB inh) | MEKK2wt confirm inactive | MEKK2mut confirm inactive | MEKK3-MEK5 inh inactive
COc1ccc(OC)c(/C=N/NC(=O)c2c(C)nc3ccc(C)cn23)c1	none (no result: UCH37 DUB inh)
Cc1nn(Cc2ccccc2)c(Cl)c1C(=O)OCC(=O)NC(=O)NC12CC3CC(CC(C3)C1)C2	MEKK3 PB1 HTS 145 | MEKK2wt confirm inactive | MEKK2mut confirm inactive | MEKK3-MEK5 inh inactive
COc1cccc(NC(=O)N2CCCC2C(=O)NCc2ccccc2)c1 (centres undefined)	MEKK3 PB1 HTS 63[inhibitor], MEKK2 WT-MEK5 55[inhibitor] | MEKK2wt confirm inactive | MEKK2mut confirm inactive | MEKK3-MEK5 inh inactive
CC(C)NC(=O)C(=O)NCCc1ccc(Cl)cc1	none
O=C(CN1CCN(Cc2ccccc2)CC1)NCc1ccc(Cl)cc1	none
COc1cc(-n2c(=O)c3ccccc3n(Cc3ccccc3)c2=O)cc(OC)c1OC	MEKK3 PB1 HTS 134 | MEKK2wt confirm inactive | MEKK2mut confirm inactive | MEKK3-MEK5 inh inactive
CC(=O)c1ccc(N(C(=O)CNC(=O)c2ccco2)C(C(=O)NC2CCCC2)c2ccc(C)o2)cc1 (centres undefined)	none
CC(=O)Nc1ccc(S(=O)(=O)Nc2ccccn2)cc1	none
Cc1ccc(N=Nc2c(=O)[nH]n3c(C)cc(C)nc23)cc1	none (no result: MEKK3 PB1 HTS, MEKK2 mut-MEK5, MEKK2 WT-MEK5)
COc1ccc(C(CNC(=O)c2cccc(N(C)C)c2)N2CCCC2)cc1 (centres undefined)	none
COC(=O)c1ccccc1NC(=O)C1CC(=O)N(c2ccc(C)c(C)c2)C1 (centres undefined)	MEKK3 PB1 HTS 131 | MEKK2wt confirm inactive | MEKK2mut confirm inactive | MEKK3-MEK5 inh inactive
CN(C(=O)c1cccc(NC(=O)Cc2ccc(NC(=O)C3CCCN(C(=O)C4CC4)C3)cc2)c1)C1CCCCC1 (centres undefined)	none (no result: Apaf-1 inh, MEKK3 PB1 HTS, MEKK2 mut-MEK5, MEKK2 WT-MEK5, UBC13 polyUb)
COc1ccc2nc3cc(Cl)ccc3c(Nc3cc(CN4CCCC4)c(O)c(CN4CCCC4)c3)c2n1	Apaf-1 inh 62.4, MEKK2 WT-MEK5 138.0 | MEKK2wt confirm inactive | MEKK2mut confirm inactive | MEKK3-MEK5 inh inactive
CCCCCCCOC(=O)C[N+](C)(C)CCOC1CC2CCC1(C)C2(C)C (centres undefined)	MEKK2 WT-MEK5 163.0 (no result: Apaf-1 inh, UBC13 polyUb) | MEKK2wt confirm inactive | MEKK2mut confirm inactive | MEKK3-MEK5 inh inactive
CCNc1nc(Oc2ccc(C(=O)OCC)cc2)nc(N2CCOCC2)n1	MEKK3 PB1 HTS 135 | MEKK2wt confirm inactive | MEKK2mut confirm inactive | MEKK3-MEK5 inh inactive
Cc1ccc(C)c(N2CCN(C(=O)CCC(=O)N3CCOc4ccc(Cl)cc43)CC2)c1	none
Cc1ccc(NC(=O)C2CCCN(c3ncnc4c3nc3n4CCCCC3)C2)cc1Cl (centres undefined)	none
CN1CCN(c2ccccc2NC(=O)c2ccc(-c3ccc(Cl)cc3Cl)o2)CC1	MEKK2 WT-MEK5 156 | MEKK2wt confirm inactive | MEKK2mut confirm inactive | MEKK3-MEK5 inh inactive
COC(=O)c1[nH]c2cc(OC)ccc2c1NC(=O)CCN1CCSCC1	MEKK3 PB1 HTS 124 | MEKK2wt confirm inactive | MEKK2mut confirm inactive | MEKK3-MEK5 inh inactive
CC(C)=NN=C(c1cccc([N+](=O)[O-])c1)C12CN3CN(CN(C3)C1)C2	none (no result: Apaf-1 inh, MEKK3 PB1 HTS, MEKK2 mut-MEK5, MEKK2 WT-MEK5, UBC13 polyUb)
CN(C)S(=O)(=O)c1cccc(NC(=O)c2n[nH]c(=O)c3ccccc23)c1	none
CCC(CC)c1nnc(NC(=O)CCN2C(=O)c3ccccc3C2=O)s1	none
O=C(NCc1ccc(Cl)cc1)C1CCCO1 (centres undefined)	none
CC(C)(C)NC(=O)CSc1nnc(C2CC2)n1-c1ccccc1	none
SC(COCc1ccccc1)CN1CCN(Cc2ccc3c(c2)OCO3)CC1 (centres undefined)	MEKK2 WT-MEK5 142 (no result: UCH37 DUB inh) | MEKK2wt confirm inactive | MEKK2mut confirm inactive | MEKK3-MEK5 inh inactive
